Results as given in ChEMBL document CHEMBL2169749 (J Med Chem, 2012).
Converted amounts (≈) assume the structure as drawn.

What was measured:
[1] = (§1) Oral bioavailability in Sprague-Dawley rat at 1 mg/kg; format: ADME, organism-based; settings: Sprague-Dawley, in vivo
In short: (§2)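 Sprague-Dawley rats given 1 mg/kg iv and po, compound dissolved in PEG400. Plasma obtained by centrifugation of collected blood, drug levels quantified by LC/MS/MS. Values are mean ± SD of n = 3.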

[2] = Volume of distribution at steady state in Sprague-Dawley rat at 1 mg/kg, iv; format: ADME, organism-based; set-up: dose 1 mg/kg, route intravenous; settings: in vivo, read-out: Vdss; in short: as §2
[3] = (§3) AUC in Sprague-Dawley rat at 1 mg/kg, po; format: ADME, organism-based, Plasma; set-up: dose 1 mg/kg, route oral; settings: Sprague-Dawley, plasma; in short: as §2
Rattus norvegicus [4] = experiment: Antiinflammatory activity in rat assessed as inhibition of LPS-induced TNFalpha production at 1 mg/kg, po administered 4 hrs prior to LPS-challenge measured after 1 to 1.5 hrs by ELISA relative to vehicle-treated control; format: functional
In short: (§4)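 Rats dosed orally with compound suspended in 0.5% methylcellulose/0.1% Tween-80, 4 h before LPS (10 μg/animal, ip). At 1.0 or 1.5 h after LPS, retro-orbital blood collected into heparin under anesthesia. Plasma diluted one-fifth and assayed by rat TNF-α ELISA. Percent inhibition taken relative to vehicle group (n = 3−4).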

THP-1 = experiment: Antiinflammatory activity in human THP1 cells assessed as inhibition of LPS-induced TNFalpha production after 20 hrs; format: functional, cell-based; settings: THP-1, 20 h
In short: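 THP-1 human monocytic cells kept in RPMI 1640 with 10% FBS, penicillin and streptomycin at 37 °C, 5% CO2. Cells (1 × 10^5/well) stimulated with LPS (10 μg/mL final, E. coli 055:B5) with compound or 0.1% DMSO vehicle for 20 h at 37 °C. Supernatant TNF-α compared with DMSO control. IC50 given as mean of triplicate experiments.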

[5] = Half life in Sprague-Dawley rat at 1 mg/kg, iv; format: ADME, organism-based; set-up: dose 1 mg/kg, route intravenous; settings: in vivo; in short: as §2
[6] = Permeability of the compound by PAMPA assay at pH 6.5; format: ADME; settings: read-out: permeability
In short: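 PAMPA with pION membrane lipid, donor buffer pH 6.5, n = 2.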

Rattus norvegicus [7] = experiment: Antiinflammatory activity in Lewis rat assessed as suppression of Mycobacterium tuberculosis adjuvant-induced paw edema at 1 mg/kg, po administered QD from days 15 to 24 post adjuvant-challenge measured on day 25 relative to vehicle-treated control; format: functional
In short: (§5)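 Female Lewis rats, 7 weeks old; arthritis induced on day 0 by 0.5 mg M. tuberculosis in 50 μL liquid paraffin injected into right hind footpad. Randomized on day 15 (n ≥ 5) by left hind paw volume increase and body weight; drug suspended in 0.5% methylcellulose given orally once daily days 15–24. Left hind paw volume measured day 25 by water displacement plethysmometry; edema expressed as percentage of control.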

[8] = Total clearance in Sprague-Dawley rat at 1 mg/kg, iv; format: ADME, organism-based; set-up: dose 1 mg/kg, route intravenous; settings: in vivo; in short: as §2
Rattus norvegicus [9] = experiment: as §1; format: ADME, organism-based; settings: in vivo; in short: as §2
Rattus norvegicus [10] = experiment: as §3; format: ADME, organism-based, Plasma; set-up: dose 1 mg/kg, route oral; settings: in vivo; in short: as §2
[11] = Half life in rat liver homogenate; format: ADME, tissue-based
[12] = Intrinsic clearance in rat liver microsomes in presence of NADPH; format: ADME, Microsome; settings: read-out: CLH
In short: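 Incubation with rat liver microsomes in the presence of an NADPH-generating system, n = 2.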

Rattus norvegicus [13] = experiment: Antiinflammatory activity in po dosed Lewis rat assessed as suppression of Mycobacterium tuberculosis adjuvant-induced paw edema administered QD from days 15 to 24 post adjuvant-challenge measured on day 25 relative to vehicle-treated control; format: functional; settings: 600 h; in short: as §5
Rattus norvegicus [14] = experiment: Antiinflammatory activity in po dosed rat assessed as inhibition of LPS-induced TNFalpha production administered 4 hrs prior to LPS-challenge measured after 1 to 1.5 hrs by ELISA relative to vehicle-treated control; format: functional; in short: as §4
Rattus norvegicus [15] = experiment: Antiinflammatory activity in rat assessed as inhibition of LPS-induced TNFalpha production at 3.2 mg/kg, po administered 4 hrs prior to LPS-challenge measured after 1 to 1.5 hrs by ELISA relative to vehicle-treated control; format: functional; in short: as §4
[16] = target: Mitogen-activated protein kinase 9 (Homo sapiens, UniProt P45984); experiment: Inhibition of human recombinant JNK2alpha2-mediated ATF-2 phosphorylation after 30 mins by immunoblotting method
Sequence of Mitogen-activated protein kinase 9 (P45984 whole entry): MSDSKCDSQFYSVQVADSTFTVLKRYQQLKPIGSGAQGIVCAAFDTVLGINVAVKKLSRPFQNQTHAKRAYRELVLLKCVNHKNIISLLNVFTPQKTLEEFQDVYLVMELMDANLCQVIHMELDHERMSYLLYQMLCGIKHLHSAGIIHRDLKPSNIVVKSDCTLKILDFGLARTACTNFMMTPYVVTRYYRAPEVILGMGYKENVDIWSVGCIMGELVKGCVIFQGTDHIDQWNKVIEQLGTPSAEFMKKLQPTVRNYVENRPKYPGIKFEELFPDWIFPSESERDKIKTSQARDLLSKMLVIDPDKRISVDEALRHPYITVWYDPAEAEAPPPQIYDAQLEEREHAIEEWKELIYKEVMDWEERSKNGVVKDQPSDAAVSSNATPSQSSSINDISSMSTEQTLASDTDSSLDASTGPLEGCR

[17] = target: Mitogen-activated protein kinase 11 (Homo sapiens, UniProt Q15759); experiment: Inhibition of human MAPK p38beta by Z'-LYTE assay
Sequence of Mitogen-activated protein kinase 11 (Q15759 whole entry): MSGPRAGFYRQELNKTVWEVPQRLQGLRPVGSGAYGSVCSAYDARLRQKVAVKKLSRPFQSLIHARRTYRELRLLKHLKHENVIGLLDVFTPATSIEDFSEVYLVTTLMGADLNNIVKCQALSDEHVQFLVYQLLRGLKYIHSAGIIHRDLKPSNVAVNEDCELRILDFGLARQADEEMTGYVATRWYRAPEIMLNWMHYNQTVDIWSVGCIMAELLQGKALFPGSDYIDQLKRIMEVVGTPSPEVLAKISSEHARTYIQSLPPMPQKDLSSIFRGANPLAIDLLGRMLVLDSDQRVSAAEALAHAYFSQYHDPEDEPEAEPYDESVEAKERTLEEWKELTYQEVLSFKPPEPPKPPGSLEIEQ
In short: (§6)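 Human p38α or p38β kinase activity measured by Z′-Lyte kinase assay system.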

Cytochrome P450 2C9 = Cytochrome P450 2C9 (Homo sapiens, UniProt P11712); experiment: Inhibition of CYP2C9; format: ADME
Sequence of Cytochrome P450 2C9 (P11712 whole entry): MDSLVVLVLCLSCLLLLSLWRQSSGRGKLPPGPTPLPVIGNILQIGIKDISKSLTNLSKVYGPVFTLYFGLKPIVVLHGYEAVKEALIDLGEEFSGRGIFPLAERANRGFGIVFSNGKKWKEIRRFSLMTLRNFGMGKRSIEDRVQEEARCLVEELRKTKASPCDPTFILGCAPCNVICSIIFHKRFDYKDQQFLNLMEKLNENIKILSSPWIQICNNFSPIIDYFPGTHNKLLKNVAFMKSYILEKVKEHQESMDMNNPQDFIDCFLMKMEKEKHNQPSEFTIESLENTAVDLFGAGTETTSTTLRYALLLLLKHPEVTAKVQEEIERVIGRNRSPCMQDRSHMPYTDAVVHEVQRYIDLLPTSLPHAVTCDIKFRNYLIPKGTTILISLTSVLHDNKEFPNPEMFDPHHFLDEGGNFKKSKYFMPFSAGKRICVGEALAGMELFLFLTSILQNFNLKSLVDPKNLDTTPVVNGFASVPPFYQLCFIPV

[18] = target: Mitogen-activated protein kinase 14 (Homo sapiens, UniProt Q16539); experiment: Inhibition of human MAPK p38alpha by Z'-LYTE assay; in short: as §6
Sequence of Mitogen-activated protein kinase 14 (Q16539 whole entry, looked up): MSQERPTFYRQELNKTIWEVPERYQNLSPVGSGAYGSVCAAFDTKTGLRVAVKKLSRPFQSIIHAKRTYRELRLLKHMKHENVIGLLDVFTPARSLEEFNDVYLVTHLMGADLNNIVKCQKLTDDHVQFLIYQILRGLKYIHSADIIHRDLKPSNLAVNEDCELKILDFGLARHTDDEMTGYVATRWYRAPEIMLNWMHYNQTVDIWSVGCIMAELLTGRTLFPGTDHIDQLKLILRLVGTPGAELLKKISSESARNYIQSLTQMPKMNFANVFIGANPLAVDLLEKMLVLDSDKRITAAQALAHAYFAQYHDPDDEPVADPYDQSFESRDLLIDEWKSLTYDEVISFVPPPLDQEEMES

[19] = Solubility of the compound at pH 6.8; format: physicochemical; settings: buffer
Cytochrome P450 2C19 = Cytochrome P450 2C19 (Homo sapiens, UniProt P33261); experiment: Inhibition of CYP2C19; format: ADME
Sequence of Cytochrome P450 2C19 (P33261 whole entry): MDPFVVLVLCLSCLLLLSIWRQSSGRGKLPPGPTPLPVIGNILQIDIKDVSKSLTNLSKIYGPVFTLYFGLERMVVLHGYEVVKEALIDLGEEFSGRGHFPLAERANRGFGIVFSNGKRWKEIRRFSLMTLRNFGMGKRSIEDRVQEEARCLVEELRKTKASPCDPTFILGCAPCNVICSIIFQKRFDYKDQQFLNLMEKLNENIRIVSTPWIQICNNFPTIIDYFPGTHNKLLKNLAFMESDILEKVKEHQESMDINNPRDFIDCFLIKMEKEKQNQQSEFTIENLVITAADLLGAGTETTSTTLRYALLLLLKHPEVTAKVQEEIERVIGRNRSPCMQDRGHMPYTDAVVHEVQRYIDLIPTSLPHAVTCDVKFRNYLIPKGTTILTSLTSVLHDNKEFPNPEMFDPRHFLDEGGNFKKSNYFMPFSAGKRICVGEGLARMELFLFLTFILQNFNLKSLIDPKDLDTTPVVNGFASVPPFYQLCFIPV

Cytochrome P450 1A2 = target: T1, Cytochrome P450 1A2 (Homo sapiens, UniProt P05177); experiment: Inhibition of CYP1A2; format: ADME
T1 sequence (P05177 whole entry): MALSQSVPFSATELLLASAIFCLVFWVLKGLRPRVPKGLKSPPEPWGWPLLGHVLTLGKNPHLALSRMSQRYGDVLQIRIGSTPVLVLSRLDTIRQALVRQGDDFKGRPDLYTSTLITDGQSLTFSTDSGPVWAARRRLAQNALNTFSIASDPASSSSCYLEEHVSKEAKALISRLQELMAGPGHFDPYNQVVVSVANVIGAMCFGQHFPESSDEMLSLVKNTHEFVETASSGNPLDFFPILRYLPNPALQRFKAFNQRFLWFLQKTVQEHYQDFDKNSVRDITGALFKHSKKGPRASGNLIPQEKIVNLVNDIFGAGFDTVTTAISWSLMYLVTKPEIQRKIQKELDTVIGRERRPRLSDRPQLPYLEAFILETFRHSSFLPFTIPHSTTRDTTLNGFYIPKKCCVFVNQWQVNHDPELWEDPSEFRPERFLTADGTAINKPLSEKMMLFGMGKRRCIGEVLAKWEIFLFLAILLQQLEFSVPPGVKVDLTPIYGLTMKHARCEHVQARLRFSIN

Cytochrome P450 2D6 = Cytochrome P450 2D6 (Homo sapiens, UniProt P10635); experiment: Inhibition of CYP2D6; format: ADME
Sequence of Cytochrome P450 2D6 (P10635 whole entry): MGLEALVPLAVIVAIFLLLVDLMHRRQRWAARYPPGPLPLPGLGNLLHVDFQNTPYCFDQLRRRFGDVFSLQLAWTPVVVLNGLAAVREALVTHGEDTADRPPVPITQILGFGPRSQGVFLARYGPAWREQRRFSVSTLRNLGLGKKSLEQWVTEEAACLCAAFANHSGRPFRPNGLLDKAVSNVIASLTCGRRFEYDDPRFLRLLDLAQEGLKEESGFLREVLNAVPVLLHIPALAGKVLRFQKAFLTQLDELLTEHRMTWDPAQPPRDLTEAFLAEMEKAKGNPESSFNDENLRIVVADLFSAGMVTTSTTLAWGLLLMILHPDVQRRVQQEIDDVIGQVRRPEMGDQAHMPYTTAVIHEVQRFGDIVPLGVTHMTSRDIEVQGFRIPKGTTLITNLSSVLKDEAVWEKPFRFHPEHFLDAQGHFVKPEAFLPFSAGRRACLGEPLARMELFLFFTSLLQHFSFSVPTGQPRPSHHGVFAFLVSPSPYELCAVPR

[20] = target: Voltage-gated inwardly rectifying potassium channel KCNH2 (Homo sapiens, UniProt Q12809); experiment: Inhibition of human ERG by Rb ion flux assay
Sequence of Voltage-gated inwardly rectifying potassium channel KCNH2 (Q12809 whole entry): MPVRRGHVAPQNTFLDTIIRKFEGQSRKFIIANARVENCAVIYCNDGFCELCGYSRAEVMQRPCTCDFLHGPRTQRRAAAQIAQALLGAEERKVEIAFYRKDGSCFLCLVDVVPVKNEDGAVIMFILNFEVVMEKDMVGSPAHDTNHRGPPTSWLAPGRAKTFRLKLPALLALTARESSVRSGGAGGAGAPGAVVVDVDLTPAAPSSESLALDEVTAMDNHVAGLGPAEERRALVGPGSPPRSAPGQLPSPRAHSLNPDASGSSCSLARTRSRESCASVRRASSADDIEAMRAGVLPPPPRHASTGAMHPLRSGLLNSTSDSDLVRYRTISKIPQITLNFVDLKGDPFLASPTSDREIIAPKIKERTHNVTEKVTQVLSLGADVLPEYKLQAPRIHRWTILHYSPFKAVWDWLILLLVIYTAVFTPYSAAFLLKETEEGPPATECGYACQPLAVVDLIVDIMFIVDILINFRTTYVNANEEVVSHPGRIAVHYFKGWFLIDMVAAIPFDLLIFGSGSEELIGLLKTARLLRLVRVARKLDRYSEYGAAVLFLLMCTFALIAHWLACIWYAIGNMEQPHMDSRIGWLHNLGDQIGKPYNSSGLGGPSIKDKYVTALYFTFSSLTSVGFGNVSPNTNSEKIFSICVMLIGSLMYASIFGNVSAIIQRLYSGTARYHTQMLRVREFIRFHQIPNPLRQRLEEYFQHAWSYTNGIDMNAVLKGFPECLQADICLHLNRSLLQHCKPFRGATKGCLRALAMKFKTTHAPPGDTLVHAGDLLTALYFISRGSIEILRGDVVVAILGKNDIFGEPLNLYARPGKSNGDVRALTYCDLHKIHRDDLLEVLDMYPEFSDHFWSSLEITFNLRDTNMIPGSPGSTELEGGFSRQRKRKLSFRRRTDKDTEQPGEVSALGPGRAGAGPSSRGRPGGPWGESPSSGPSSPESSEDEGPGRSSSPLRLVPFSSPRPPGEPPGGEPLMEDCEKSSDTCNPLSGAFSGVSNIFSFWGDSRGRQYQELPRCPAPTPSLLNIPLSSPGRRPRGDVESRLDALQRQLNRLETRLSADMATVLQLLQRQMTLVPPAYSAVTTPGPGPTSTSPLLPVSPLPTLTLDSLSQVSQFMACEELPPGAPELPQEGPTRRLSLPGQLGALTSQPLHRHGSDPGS

| Structure (SMILES) | Vd [2] | inhibition in vivo at 1 mg/kg (Rattus norvegicus [4]) | IC50 (THP-1) | half-life [5] | Papp [6] | Activity (Rattus norvegicus [7]) | further results |
| --- | --- | --- | --- | --- | --- | --- | --- |
| Cc1ccccc1-n1nc(-c2c(-c3ccc(F)cc3)nn3c2N[C@H](CO)CC3)ccc1=O | 0.98 L/kg | 98% | 0.37 nM | 5.95 h | 22 ×10⁻⁶ cm/s | 62.3% | bioavailability [1]: 100%; AUC [3]: 4500 ng·h/mL; clearance [8]: 3.8 mL/min/kg |
| Cc1ccccc1-n1nc(-c2c(-c3ccc(F)cc3)nn3c2NCC3)ccc1=O | – | – | 106 nM | – | – | – | – |
| Cc1ccccc1-n1nc(-c2c(-c3ccc(F)cc3)nn3c2NC[C@H](O)C3)ccc1=O | 4.21 L/kg | 89% | 1.8 nM | 9.01 h | 17 ×10⁻⁶ cm/s | 51% | F (Rattus norvegicus [9]): 81%; AUC (Rattus norvegicus [10]): 457 ng·h/mL |
| CNc1c(-c2ccc(=O)n(-c3ccccc3C)n2)c(-c2ccc(F)cc2)nn1C | 0.65 L/kg | 86% | 6 nM | 0.66 h | 30 ×10⁻⁶ cm/s | 37% | bioavailability [1]: 28.6%; AUC [3]: 235 ng·h/mL; half-life [11]: 0.66 h; CLint scaled [12]: 213 mL/min/kg; clearance [8]: 20.6 mL/min/kg |
| Cc1ccccc1-n1nc(-c2c(-c3ccc(F)cc3)nn3c2NC[C@@H](O)C3)ccc1=O | 1.23 L/kg | 94% | 0.85 nM | 3.89 h | 16 ×10⁻⁶ cm/s | 61.4% | F (Rattus norvegicus [9]): 67.7%; AUC (Rattus norvegicus [10]): 763 ng·h/mL |
| Cc1ccc(-n2nc(C(C)(C)C)cc2NC(=O)Nc2ccc(OCCN3CCOCC3)c3ccccc23)cc1 [DORAMAPIMOD] | – | – | – | – | – | – | ED30 (Rattus norvegicus [13]): 5.8 mg/kg; ED50 (Rattus norvegicus [14]): 2.6 mg/kg |
| O=c1ccc(-c2c(-c3ccccc3)nn3ccccc23)nn1CC1(O)CCCCC1 | – | – | 14 nM | – | – | – | inhibition in vivo at 3.2 mg/kg (Rattus norvegicus [15]): 43%; CLint scaled [12]: 195 mL/min/kg |
| Cc1ccccc1-n1nc(-c2c(-c3ccc(F)cc3)nn3c2NC[C@H](CO)C3)ccc1=O | 1.11 L/kg | 92% | 0.95 nM | 3.82 h | – | 59.7% | F (Rattus norvegicus [9]): 103.6%; AUC (Rattus norvegicus [10]): 1217 ng·h/mL |
| Cc1ccccc1-n1nc(-c2c(-c3ccc(F)cc3)nn3c2N[C@@H](CO)CC3)ccc1=O | – | 98% | 0.46 nM | – | 23 ×10⁻⁶ cm/s | – | – |
| Cc1ccccc1-n1nc(-c2c(-c3ccc(F)cc3)nn3c2OCCC3)ccc1=O | – | 33% | 10 nM | – | – | – | – |
| Cc1ccccc1-n1nc(-c2c(-c3ccc(F)cc3)nn3c2NCC(CN2CCN(C)CC2)C3)ccc1=O (centres undefined) | – | 88% | 1.1 nM | – | 21 ×10⁻⁶ cm/s | – | – |
| Cc1ccccc1-n1nc(-c2c(-c3ccc(F)cc3)nn3c2NC[C@@H](CO)C3)ccc1=O [AS1940477] | 0.77 L/kg | 92% | 0.6 nM | 5.15 h | 19.7 ×10⁻⁶ cm/s | 71.3% | F (Rattus norvegicus [9]): 61.8%; IC50 [16]: > 10000 nM; ED30 (Rattus norvegicus [13]): 0.15 mg/kg; IC50 [17]: 36 nM; IC50 (Cytochrome P450 2C9): 19000 nM; IC50 [18]: 11 nM; solubility [19]: 42 µg/mL (≈ 97.3 µM); ED50 (Rattus norvegicus [14]): 0.05 mg/kg; AUC (Rattus norvegicus [10]): 1518 ng·h/mL; IC50 (Cytochrome P450 2C19): > 50000 nM; IC50 (Cytochrome P450 1A2): > 50000 nM; IC50 (Cytochrome P450 2D6): > 50000 nM; IC50 [20]: > 100000 nM |
| Cc1ccccc1-n1nc(-c2c(-c3ccc(F)cc3)nn3c2NCCC3)ccc1=O | – | 93% | 1 nM | – | 30 ×10⁻⁶ cm/s | – | CLint scaled [12]: 94 mL/min/kg |
| O=c1ncn2nc(Sc3ccc(F)cc3F)ccc2c1-c1c(Cl)cccc1Cl [NEFLAMAPIMOD] | – | – | – | – | – | – | ED30 (Rattus norvegicus [13]): 92 mg/kg; ED50 (Rattus norvegicus [14]): 39.9 mg/kg |
| Cc1ccccc1-n1nc(-c2c(-c3ccc(F)cc3)nn3cc(CO)cnc23)ccc1=O | – | 11% | 23 nM | – | – | – | – |
